A selection: hits, their analogues and other compounds. The true share with any hit is near 7.1%.
H69AR inhibit = proliferation blockers of H69AR lung cancer cells, primary screen, cell-based, human, 86K library; H69AR lung tumor viability, ATP luminescence, 72 h; hits give low values; viability, % at 10 µM; 85,000 tested, 6% active; AID 598, 2007;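 active means viability at or below 40%; inactive means viability above 40%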;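 further: multidrug resistant small cell line overexpressing MRP-1 efflux transporter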
HUVEC prolif 384 = inhibitors of HUVEC proliferation, primary screen, cell-based, 384-well | CellTiter-Glo luminescence, 72 h; hits give low values | viability, % at 10 µM (by protocol) | 86,000 tested, 1.1% active;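 active means viability at or below 30%; inactive means viability above 30%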
bCat KO growth = primary screen for growth suppressors in beta-catenin knockout HCT116 cells (colon tumor, human); viability, % at 10 µM; HCT116 beta-catenin knockout viability, CellTiter-Glo, 60 h; hits give low values; 140,000 tested, 1.5% active;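 active means viability at or under a set limit, the compound median less 4 SD, cut at about 6% in these data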
Fibroblast inh = antiproliferative effect on LL 47 fibroblasts – human, LL 47 cells, CellTiter-Glo luminescence, primary screen | viability, % at 10 µM | LL 47 human lung fibroblast viability, ATP luminescence; hits give low values | AID 719, 2007 | 85,000 tested, 1.1% active;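 active means viability at or below 50% in the single dose screen; inactive means viability above 50%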;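 further: compound exposure lasted 72 h before the ATP readout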
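Benchmarks: Cell-only wells, no compound | Test system: LL 47 human lung fibroblasts, passage 12 or lower | Input: 1,150 cells/well | Measured by: CellTiter-Glo luminescence measuring cellular ATP | Medium: IMEM, 15% FBS supplement | Schedule: Overnight attachment after seeding, then 72 h compound exposure at 37 °C | Doses: Compound addition at 0.1% DMSO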
Cav32 inh = Cav3.2 calcium influx blockers – cell-based, Fluo-4 calcium fluorescence, FDSS, MLSMR library, primary screen | Voltage-dependent T-type calcium channel subunit alpha-1H (Homo sapiens), O95180 | Cav3.2-expressing cells; hits give low values | B-score at 10 µM | 100,000 tested, 4% active | AID 449739, 2010;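 active means single-dose well whose peak fluorescence ratio is a statistical outlier from its plate by either plate-standardised score or position-corrected B-score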
Target sequence (O95180 whole entry, looked up): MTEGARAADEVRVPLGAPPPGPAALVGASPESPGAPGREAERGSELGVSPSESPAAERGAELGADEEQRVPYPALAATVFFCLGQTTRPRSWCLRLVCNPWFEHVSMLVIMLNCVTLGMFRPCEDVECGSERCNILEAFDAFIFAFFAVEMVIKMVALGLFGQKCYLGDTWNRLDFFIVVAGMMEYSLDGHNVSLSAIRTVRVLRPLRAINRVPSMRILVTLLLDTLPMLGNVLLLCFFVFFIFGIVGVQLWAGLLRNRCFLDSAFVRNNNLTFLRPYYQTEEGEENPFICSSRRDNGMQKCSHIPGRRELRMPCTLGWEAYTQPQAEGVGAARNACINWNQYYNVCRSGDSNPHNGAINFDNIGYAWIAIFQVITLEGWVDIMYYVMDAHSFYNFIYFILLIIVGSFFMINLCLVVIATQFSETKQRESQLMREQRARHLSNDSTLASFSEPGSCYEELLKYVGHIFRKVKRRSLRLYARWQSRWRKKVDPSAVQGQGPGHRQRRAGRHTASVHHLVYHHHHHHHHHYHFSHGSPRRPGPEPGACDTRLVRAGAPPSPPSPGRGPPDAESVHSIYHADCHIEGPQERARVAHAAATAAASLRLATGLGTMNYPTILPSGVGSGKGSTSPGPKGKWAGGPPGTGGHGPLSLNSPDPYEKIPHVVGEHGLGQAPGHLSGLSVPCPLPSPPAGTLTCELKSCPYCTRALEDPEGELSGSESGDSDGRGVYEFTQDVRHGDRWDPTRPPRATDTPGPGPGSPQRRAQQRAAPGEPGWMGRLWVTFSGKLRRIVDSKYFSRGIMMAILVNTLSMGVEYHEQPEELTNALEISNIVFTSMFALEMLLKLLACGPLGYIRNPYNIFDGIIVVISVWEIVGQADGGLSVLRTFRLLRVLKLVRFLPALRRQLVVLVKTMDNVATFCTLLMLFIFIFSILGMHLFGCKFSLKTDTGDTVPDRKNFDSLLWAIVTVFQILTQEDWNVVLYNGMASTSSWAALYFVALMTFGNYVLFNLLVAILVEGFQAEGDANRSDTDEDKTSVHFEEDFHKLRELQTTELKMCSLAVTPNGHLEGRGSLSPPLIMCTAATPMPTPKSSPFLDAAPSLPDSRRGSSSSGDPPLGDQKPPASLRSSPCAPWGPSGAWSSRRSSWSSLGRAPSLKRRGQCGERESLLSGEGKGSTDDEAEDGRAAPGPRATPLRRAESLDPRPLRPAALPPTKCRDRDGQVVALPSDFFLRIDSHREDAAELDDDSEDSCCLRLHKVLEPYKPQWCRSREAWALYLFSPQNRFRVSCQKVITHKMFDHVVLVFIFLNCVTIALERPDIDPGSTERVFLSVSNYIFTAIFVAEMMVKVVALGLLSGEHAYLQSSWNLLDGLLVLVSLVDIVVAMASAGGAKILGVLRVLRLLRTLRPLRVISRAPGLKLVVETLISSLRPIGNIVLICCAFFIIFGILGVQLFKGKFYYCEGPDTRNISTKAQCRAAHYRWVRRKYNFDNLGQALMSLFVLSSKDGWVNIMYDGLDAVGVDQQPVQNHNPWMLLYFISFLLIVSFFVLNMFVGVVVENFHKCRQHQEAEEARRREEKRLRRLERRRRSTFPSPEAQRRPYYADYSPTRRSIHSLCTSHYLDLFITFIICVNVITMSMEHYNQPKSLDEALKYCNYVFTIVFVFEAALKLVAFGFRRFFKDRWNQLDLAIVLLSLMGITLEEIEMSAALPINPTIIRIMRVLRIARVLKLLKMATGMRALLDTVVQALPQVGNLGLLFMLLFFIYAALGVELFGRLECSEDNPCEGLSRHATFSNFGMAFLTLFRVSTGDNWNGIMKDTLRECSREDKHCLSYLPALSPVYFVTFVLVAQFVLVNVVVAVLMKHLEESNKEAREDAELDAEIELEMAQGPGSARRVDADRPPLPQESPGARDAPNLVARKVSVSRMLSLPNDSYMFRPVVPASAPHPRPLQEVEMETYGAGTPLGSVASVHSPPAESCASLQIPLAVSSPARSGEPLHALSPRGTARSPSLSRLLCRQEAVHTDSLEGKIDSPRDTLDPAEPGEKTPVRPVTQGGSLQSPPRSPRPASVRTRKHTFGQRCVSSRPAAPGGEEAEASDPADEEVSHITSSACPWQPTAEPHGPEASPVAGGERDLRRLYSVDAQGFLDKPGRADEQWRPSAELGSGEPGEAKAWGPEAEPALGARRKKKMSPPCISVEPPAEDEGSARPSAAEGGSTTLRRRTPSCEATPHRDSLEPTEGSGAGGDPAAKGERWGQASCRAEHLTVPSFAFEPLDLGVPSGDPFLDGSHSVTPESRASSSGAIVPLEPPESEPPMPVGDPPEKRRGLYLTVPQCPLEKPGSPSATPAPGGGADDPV
HCT116 PTEN-null = growth suppression of PTEN-null HCT116, primary screen, cell-based, CellTiter-Glo | HCT116 PTEN-null viability, 60 h; hits give low values | 140,000 tested, 1.2% active | viability, % at 10 µM | AID 827, 2007;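 active means viability at or below a set limit, 4 SD under the median of all tested compounds, cut at about 3.7% in these data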;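 further: PTEN knockout HCT116 line with beta catenin targeted HCT116 as companion control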
Numbers stand for hits; n = inactive; x = no result shown.

SMILES | H69AR inhibit | HUVEC prolif 384 | bCat KO growth | Fibroblast inh | Cav32 inh | HCT116 PTEN-null
O=C(CSc1nnc(Cn2nnc3ccccc32)o1)N(Cc1ccc(Cl)cc1)c1ccccc1 | n | n | n | n | -5.95 | n
COc1ccccc1C1=NOC(C)(c2sc(-c3ccc(Cl)cc3)nc2C)C1 (centres undefined) | x | x | x | x | n | x
CCCc1[nH][nH]c(=O)c1C(c1cccc(Cl)c1)C(C#N)C#N (centres undefined) | 17 | n | n | n | n | n
COc1ccccc1NC(=O)CN1CCN(CC(=O)Nc2ccc(Cl)c(C(F)(F)F)c2)CC1 | 26.7 | n | n | n | -10.9 | n
O=C(Nc1ccc(-c2nc3ccccc3o2)cc1)c1ccc(N2C(=O)C3C4C=CC(C4)C3C2=O)cc1 (centres undefined) | 15.5 | n | n | n | n | n
Cc1ccc(NC(=O)CSc2nnc(-c3cccs3)o2)cc1S(=O)(=O)N1CCCCC1 | x | x | n | x | x | n
CNS(=O)(=O)c1cc(NC(C)=O)c(C)cc1C | x | x | n | x | x | n
O=S(=O)(NCc1csc(-c2cccnc2)n1)c1ccc2c(c1)OCCO2 | n | n | n | n | n | n
NC(=O)CCn1nc(-c2ccccc2)c2ccccc2c1=O | n | n | n | n | n | n
COc1ccc(C(=O)OCC(=O)NCc2ccco2)cc1S(=O)(=O)N1CCN(c2cccc(Cl)c2)CC1 | x | x | n | x | -7.4 | n
CCOC(=O)c1c(NC(=O)Cc2cccs2)sc(C(=O)NC2CCCC2)c1C | 28 | n | n | n | n | n
COc1cccc(NC(=O)N(CCCN2CCOCC2)C(C)c2cc3ccccc3o2)c1 (centres undefined) | 32 | n | n | n | n | n
Cc1cc(C)nc(-n2nc(C)cc2NC(=O)CN2CCc3ccccc3C2)n1 | 6.4 | n | 5.1 | n | n | 2.7
COc1ccc(Oc2nc(SC)nc3ccccc23)cc1 | x | x | n | x | n | n
COc1ccc(NC(=O)CN2CCN(CC(=O)Nc3ccccc3Cl)CC2)cc1Cl | 23.8 | n | n | n | n | n
C#CCNC(=O)C1=C[C@H](C2CCCCC2)[C@@H](CCCO)[C@H](OCC)O1 | x | x | x | x | n | x
C=CCO/N=C(/C)c1c(O)c(CC)c(-c2ccccc2)n(-c2ccccc2)c1=O | n | n | n | n | -7.32 | n
C=CCn1c(=O)[nH]c2cc(C(=O)N3CCN(c4cccc(Cl)c4)CC3)ccc2c1=O | x | x | n | x | x | n
Cc1cc(C)nc(SCc2nnc(SCc3ccccc3Cl)o2)n1 | n | n | n | n | -6.2 | n
Cn1c(CNc2ccc(Cl)cc2)nnc1SCc1ccccc1 | n | n | n | n | n | n
COCCn1c(COc2ccc(C)cc2)nc2ccccc21 | n | n | n | n | n | n
CCOc1ccc(S(=O)(=O)N/N=C2/CC(c3ccccc3)Oc3ccccc32)cc1 (centres undefined) | x | x | n | x | -7.1 | n
O=C(COC(=O)C12CC3CC(CC(C3)C1)C2)Nc1ccc(OC(F)F)cc1 | x | x | n | x | -6.19 | n
COc1cc([C@H]2c3[nH]c4ccccc4c3C[C@H]3C(=O)N4[C@@H](c5cc(OC)c(OC)c(OC)c5)c5[nH]c6ccccc6c5C[C@H]4C(=O)N23)cc(OC)c1OC | x | x | 3.0 | x | n | 1.8
COc1ccccc1CNC(=O)c1cn(C)c(=O)c2cc(OC)c(OC)cc12 | n | n | n | n | n | n
Cc1ccc(-c2nn(-c3ccccc3)cc2/C=C/C(=O)Nc2nccs2)cc1 | x | x | n | x | x | n
CCN(CC)S(=O)(=O)c1cccc(-c2nnc(SCC(=O)c3cc(C)n(C)c3C)o2)c1 | n | n | n | n | n | n
COc1ccccc1CNC(=O)c1nn(-c2ccc(C)cc2)c(=O)c2c1c1ccccc1n2C | 5.2 | n | n | n | n | n
CCn1c2ccccc2c2cc(C3C(C#N)=C(N)Oc4n[nH]c(COC)c43)ccc21 (centres undefined) | n | 5.6 | 2.3 | n | n | n
CC(C)=CCC/C(C)=C/CC(C)(C)CNCCN1CCNCC1 | 0.6 | 1.5 | 1.1 | 1.7 | n | 1.2

Bioassay records deposited in PubChem BioAssay by several laboratories.
